In ChEMBL document CHEMBL1817551, “Design of small molecule inhibitors of acetyl-CoA carboxylase 1 and 2 showing reduction of hepatic malonyl-CoA levels in vivo in obese Zucker rats” (Bioorg Med Chem, 2011):
≈ marks a conversion by molar mass, not a printed value.

How the values were obtained:
[1] = Lipophilicity, log D of the compound; assay type: physicochemical; conditions: octanol/water
Acetyl-CoA carboxylase 1 [2] = target: Acetyl-CoA carboxylase 1 (Homo sapiens, UniProt Q13085); test: Inhibition of human recombinant his-tagged ACC1 expressed in baculovirus/Sf9 cell assessed as inorganic phosphate formation […] measured after 1.5 hrs by Malachite green reagent method
Acetyl-CoA carboxylase 2 = Acetyl-CoA carboxylase 2 (Homo sapiens, UniProt O00763); test: Inhibition of human recombinant his-tagged ACC2 expressed in baculovirus/Sf9 cell assessed as inorganic phosphate formation […] measured after 1.5 hrs by Malachite green reagent method
Rattus norvegicus = test: Antiobesity activity in obese Zucker rat assessed as reduction in hepatic malonyl-coA level, iv administered 2 hrs; assay type: functional; design: scale not given: the % may be the effect or the level left
How it was run: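 Obese Zucker rats were anaesthetized with Inactin (180 mg/kg ip), tracheotomized and fitted with carotid and jugular catheters. After 1.5 h post-surgery stabilization at 37.5 °C, compound or vehicle was infused iv; lean vehicle controls were included. Hepatic malonyl-CoA was measured by ion-pair HPLC–negative ESI MS/MS against a ¹³C₃ internal standard and related to plasma free exposure (fu×Cp/rat ACC2 IC50).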

[3] = Solubility of the compound after 16 hrs by LC-UV/MS analysis; assay type: physicochemical
[4] = Fraction unbound in human plasma at 10 uM after 18 hrs by equilibrium dialysis method; assay type: ADME, cell-free
[5] = Intrinsic clearance in human liver microsome at 1 uM after 30 mins by LC-UV/MS analysis; assay type: ADME; conditions: liver microsomes
[6] = Clearance in Sprague-Dawley rat at 3 to 5 umol/kg, iv; assay type: ADME, organism-based; conditions: in vivo
[7] = Clearance in C57BL/6 mouse at 5 umol/kg, iv and 10 umol/kg, po; assay type: ADME, organism-based; conditions: in vivo
[8] = Volume of distribution in C57BL/6 mouse at 5 umol/kg, iv and 10 umol/kg, po; assay type: ADME, organism-based; conditions: in vivo
[9] = Half life in C57BL/6 mouse at 10 umol/kg, po; assay type: ADME, organism-based; conditions: in vivo
[10] = Oral bioavailability in C57BL/6 mouse at 10 umol/kg; assay type: ADME, organism-based; conditions: in vivo
[11] = target: Acetyl-Coenzyme A carboxylase 2 (Rattus norvegicus, UniProt Q1HEC0); test: Inhibition of ACC2 […] preincubated for 15 mins measured after 1.5 hrs using Malachite green reagent method
Acetyl-CoA carboxylase 1 [12] = target: Acetyl-CoA carboxylase 1 (Rattus norvegicus, UniProt P11497); test: Inhibition of rat ACC1 assessed as inorganic phosphate generation preincubated for 5 mins measured after 1.5 hrs using Malachite green reagent method
Cytochrome P450 2C9 = Cytochrome P450 2C9 (Homo sapiens, UniProt P11712); test: Inhibition of CYP2C9; assay type: ADME
Cytochrome P450 3A4 = Cytochrome P450 3A4 (Homo sapiens, UniProt P08684); test: Inhibition of CYP3A4; assay type: ADME
Cytochrome P450 1A2 = target: T1, Cytochrome P450 1A2 (Homo sapiens, UniProt P05177); test: Inhibition of CYP1A2; assay type: ADME
T1 sequence (P05177 whole entry): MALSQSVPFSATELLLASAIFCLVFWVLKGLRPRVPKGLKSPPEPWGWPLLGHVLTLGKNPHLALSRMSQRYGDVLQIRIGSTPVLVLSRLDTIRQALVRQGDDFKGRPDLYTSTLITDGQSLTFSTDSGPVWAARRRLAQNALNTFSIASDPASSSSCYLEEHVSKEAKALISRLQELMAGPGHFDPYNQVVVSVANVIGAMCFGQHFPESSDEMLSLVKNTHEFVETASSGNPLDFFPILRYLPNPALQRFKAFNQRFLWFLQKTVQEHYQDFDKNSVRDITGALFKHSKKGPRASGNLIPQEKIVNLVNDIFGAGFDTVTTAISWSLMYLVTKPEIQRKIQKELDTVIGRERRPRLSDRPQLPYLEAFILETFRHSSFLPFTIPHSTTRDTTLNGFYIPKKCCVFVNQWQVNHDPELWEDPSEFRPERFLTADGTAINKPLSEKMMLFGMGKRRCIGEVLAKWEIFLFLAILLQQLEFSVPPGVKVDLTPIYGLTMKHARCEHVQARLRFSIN

[13] = Clearance in C57BL/6 mouse at 33 umol/kg, iv and po; assay type: ADME, organism-based; conditions: in vivo
[14] = Volume of distribution in C57BL/6 mouse at 33 umol/kg, iv and po; assay type: ADME, organism-based; conditions: in vivo
[15] = Half life in C57BL/6 mouse at 33 umol/kg, po; assay type: ADME, organism-based; conditions: in vivo
[16] = Oral bioavailability in C57BL/6 mouse at 33 umol/kg; assay type: ADME, organism-based; conditions: in vivo
[17] = Apparent permeability from apical to basolateral side of human Caco2 cells at pH 7.4 by LCMS; assay type: ADME, cell-based; conditions: Caco-2, pH 7.4

Acetyl-CoA carboxylase 2, sequence (O00763 whole entry): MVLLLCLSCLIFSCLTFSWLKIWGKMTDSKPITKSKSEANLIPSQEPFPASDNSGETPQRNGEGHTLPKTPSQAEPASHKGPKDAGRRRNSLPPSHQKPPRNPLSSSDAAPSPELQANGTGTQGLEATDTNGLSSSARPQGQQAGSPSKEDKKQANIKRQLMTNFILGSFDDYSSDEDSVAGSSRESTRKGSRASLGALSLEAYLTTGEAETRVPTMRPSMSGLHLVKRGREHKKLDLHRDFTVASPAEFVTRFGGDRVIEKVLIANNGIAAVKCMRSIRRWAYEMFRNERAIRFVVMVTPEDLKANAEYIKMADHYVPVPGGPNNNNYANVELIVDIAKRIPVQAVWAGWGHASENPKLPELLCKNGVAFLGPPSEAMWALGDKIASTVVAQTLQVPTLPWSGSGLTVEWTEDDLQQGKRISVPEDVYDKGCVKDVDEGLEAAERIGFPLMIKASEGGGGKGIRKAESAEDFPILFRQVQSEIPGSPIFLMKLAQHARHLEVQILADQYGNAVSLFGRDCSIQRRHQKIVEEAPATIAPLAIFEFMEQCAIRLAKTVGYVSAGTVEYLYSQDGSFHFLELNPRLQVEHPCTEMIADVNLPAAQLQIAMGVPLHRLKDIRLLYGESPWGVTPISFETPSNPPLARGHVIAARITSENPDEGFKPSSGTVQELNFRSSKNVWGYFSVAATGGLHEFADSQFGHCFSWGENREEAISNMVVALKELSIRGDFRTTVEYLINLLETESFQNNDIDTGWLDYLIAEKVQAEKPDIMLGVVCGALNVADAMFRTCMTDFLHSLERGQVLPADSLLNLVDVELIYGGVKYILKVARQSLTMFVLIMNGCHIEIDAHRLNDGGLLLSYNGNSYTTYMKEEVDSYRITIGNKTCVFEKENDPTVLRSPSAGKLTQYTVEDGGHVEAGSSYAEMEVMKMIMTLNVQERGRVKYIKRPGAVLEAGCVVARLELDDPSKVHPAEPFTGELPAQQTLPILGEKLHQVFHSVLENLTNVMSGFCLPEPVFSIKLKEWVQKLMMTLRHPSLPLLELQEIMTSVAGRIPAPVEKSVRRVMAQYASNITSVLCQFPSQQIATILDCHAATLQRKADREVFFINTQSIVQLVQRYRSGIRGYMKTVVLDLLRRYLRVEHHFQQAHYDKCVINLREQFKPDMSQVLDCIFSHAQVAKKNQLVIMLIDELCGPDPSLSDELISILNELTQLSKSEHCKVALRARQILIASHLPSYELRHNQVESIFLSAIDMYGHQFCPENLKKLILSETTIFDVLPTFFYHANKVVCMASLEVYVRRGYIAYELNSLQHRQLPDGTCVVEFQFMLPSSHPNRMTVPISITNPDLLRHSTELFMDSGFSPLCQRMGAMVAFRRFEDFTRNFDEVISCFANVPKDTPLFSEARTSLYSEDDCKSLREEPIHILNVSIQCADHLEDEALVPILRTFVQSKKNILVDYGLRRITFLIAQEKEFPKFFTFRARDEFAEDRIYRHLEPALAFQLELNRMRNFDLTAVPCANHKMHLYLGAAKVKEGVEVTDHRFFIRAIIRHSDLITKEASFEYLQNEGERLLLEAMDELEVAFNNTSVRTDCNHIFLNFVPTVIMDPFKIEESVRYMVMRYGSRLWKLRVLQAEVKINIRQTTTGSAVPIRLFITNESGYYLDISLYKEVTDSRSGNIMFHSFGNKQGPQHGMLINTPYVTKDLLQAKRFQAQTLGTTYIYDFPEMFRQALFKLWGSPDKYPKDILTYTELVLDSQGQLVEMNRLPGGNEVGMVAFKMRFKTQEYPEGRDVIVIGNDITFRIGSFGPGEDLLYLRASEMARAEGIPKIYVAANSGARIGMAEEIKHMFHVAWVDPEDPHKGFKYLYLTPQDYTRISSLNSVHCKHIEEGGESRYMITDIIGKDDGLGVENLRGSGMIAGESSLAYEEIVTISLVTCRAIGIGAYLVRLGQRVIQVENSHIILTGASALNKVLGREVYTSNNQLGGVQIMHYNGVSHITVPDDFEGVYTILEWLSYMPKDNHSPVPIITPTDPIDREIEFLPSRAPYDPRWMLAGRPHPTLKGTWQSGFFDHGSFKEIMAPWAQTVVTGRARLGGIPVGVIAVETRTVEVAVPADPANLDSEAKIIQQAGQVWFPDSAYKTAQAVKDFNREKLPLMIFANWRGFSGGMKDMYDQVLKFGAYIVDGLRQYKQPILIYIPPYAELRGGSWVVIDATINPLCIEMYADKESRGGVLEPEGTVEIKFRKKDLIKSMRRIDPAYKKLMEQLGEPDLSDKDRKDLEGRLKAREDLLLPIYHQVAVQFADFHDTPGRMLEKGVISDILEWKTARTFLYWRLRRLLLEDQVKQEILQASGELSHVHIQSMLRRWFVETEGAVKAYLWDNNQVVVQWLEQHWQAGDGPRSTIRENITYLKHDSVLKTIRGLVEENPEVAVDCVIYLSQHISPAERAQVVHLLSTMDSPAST
Acetyl-Coenzyme A carboxylase 2, sequence (Q1HEC0 whole entry): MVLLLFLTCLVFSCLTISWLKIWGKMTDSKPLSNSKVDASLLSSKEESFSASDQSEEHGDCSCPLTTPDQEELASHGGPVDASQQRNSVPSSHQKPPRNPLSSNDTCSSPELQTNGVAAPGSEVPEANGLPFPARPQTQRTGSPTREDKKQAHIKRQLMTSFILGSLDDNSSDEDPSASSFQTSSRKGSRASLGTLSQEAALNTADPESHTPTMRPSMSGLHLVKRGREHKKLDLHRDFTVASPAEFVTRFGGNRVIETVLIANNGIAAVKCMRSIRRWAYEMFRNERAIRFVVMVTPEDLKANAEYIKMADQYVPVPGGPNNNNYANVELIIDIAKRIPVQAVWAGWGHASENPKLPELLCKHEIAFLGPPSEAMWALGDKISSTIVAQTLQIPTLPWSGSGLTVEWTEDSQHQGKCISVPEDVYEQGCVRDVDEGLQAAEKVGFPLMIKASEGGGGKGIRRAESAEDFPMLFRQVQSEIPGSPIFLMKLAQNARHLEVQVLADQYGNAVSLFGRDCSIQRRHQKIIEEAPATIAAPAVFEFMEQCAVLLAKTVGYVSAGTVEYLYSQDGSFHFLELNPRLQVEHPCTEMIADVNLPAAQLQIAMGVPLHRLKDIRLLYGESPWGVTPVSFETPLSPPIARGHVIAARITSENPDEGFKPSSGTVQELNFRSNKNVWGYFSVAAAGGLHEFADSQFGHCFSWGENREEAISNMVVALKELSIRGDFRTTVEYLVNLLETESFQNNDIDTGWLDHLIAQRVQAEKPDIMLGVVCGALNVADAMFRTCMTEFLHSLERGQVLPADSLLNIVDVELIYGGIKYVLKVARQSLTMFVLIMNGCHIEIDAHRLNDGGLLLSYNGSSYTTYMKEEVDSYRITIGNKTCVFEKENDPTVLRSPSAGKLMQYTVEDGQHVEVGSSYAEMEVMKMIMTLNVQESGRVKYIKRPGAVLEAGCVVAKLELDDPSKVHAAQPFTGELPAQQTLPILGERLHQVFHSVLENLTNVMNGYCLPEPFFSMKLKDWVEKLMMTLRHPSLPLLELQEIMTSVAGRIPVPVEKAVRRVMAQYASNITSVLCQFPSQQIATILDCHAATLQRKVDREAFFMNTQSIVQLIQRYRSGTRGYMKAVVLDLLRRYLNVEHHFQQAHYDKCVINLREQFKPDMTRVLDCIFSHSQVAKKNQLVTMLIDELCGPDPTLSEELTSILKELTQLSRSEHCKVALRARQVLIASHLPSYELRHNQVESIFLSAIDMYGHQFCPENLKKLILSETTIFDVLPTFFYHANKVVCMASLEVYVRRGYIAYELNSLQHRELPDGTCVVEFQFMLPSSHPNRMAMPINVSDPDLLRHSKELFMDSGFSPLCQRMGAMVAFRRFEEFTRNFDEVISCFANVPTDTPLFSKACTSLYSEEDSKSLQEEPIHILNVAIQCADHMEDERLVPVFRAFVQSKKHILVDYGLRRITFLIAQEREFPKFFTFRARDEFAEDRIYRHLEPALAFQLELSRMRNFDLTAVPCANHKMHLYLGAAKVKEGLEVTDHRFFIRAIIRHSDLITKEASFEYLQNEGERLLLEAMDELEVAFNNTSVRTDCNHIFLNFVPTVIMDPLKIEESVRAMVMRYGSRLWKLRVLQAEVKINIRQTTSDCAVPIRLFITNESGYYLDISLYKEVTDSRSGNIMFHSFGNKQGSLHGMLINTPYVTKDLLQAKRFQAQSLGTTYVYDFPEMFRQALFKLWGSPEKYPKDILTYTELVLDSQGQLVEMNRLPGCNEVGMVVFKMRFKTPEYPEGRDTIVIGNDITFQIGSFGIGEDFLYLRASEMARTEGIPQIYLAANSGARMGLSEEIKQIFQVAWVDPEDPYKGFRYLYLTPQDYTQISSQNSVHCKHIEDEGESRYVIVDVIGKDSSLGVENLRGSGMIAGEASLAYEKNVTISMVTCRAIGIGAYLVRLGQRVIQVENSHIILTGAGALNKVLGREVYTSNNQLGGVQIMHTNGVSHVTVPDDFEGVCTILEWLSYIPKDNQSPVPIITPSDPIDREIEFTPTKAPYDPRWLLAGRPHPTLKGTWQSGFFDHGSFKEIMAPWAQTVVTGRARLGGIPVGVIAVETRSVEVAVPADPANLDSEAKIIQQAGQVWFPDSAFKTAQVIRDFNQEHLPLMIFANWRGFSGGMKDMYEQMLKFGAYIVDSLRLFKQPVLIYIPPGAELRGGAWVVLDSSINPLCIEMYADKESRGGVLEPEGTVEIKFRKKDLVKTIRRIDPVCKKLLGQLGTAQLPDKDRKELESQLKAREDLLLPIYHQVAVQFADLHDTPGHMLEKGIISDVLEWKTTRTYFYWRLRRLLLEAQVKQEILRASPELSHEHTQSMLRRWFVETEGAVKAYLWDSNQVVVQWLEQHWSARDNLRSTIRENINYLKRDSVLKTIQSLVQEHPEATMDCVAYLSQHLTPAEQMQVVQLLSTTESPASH

Compound `CC(C)(C)OC(=O)NC[C@H]1CC[C@H](CNC(=O)c2cc(-c3ccc(CN)cc3)nc3ccccc23)CC1` has a logD [1] of 3.2 and an IC50 (Acetyl-CoA carboxylase 1 [2]) of 1700 nM.
Compound `CC(C)(C)OC(=O)NC[C@H]1CC[C@H](CNS(=O)(=O)c2ccc3ccccc3c2)CC1` has an IC50 (Acetyl-CoA carboxylase 2) of 2500 nM.
`O=C(c1c2ccccc2cc2ccccc12)N1CCC(N2CCC[C@@H](C(=O)N3CCOCC3)C2)CC1` gave an Activity (Rattus norvegicus) of 50%.
With `CC(C)(C)OC(=O)NC[C@H]1CC[C@H](CNC(=O)c2cc(N3CCC(CCN4CC(O)C4)CC3)nc3ccccc23)CC1` the logD [1] was 3.6, the solubility at 16 h [3] was 80 µM (≈ 46.4 µg/mL) and the fraction unbound at 18 h, 10 µM [4] was 0.033. The microsomal CLint at 1 µM [5] was 16 µL/min/mg, the clearance [6] was 70 mL/min/kg and the IC50 (Acetyl-CoA carboxylase 1 [2]) was 1000 nM. It also gave a clearance [7] of 33 mL/min/kg, a Vd [8] of 3.6 L/kg and a half-life [9] of 258 min. It also gave a bioavailability [10] of 135%, an IC50 [11] of 150 nM and an Activity (Rattus norvegicus) of 50%. It also gave an IC50 (Acetyl-CoA carboxylase 1 [12]) of 250 nM.
With `CC(C)(C)OC(=O)NC[C@H]1CC[C@H](CNC(=O)c2cc(-c3cccc(CN)c3)nc3ccccc23)CC1` the logD [1] was 3.4, the solubility at 16 h [3] was 8 µM (≈ 4.02 µg/mL) and the microsomal CLint at 1 µM [5] was 14 µL/min/mg. For the same compound, the clearance [6] was 104 mL/min/kg, the IC50 (Cytochrome P450 2C9) was 800 nM and the IC50 (Cytochrome P450 3A4) was 2400 nM. It also gave an IC50 (Cytochrome P450 1A2) of 4 µM, an IC50 (Acetyl-CoA carboxylase 2) of 52 nM and an IC50 (Acetyl-CoA carboxylase 1 [2]) of 240 nM.
With `CN(C)CCC1CCN(c2cc(C(=O)NC[C@H]3CC[C@H](CNC(=O)OCC(C)(C)C)CC3)c3ccccc3n2)CC1` the logD [1] was 4, the IC50 (Acetyl-CoA carboxylase 2) was 130 nM and the IC50 (Acetyl-CoA carboxylase 1 [2]) was 1000 nM. It also gave a clearance [13] of 52 mL/min/kg, a Vd [14] of 9.6 L/kg and a half-life [15] of 174 min. For the same compound, the bioavailability [16] was 115%.
With `Cc1cc(C(=O)NC[C@H]2CC[C@H](CNC(=O)OC(C)(C)C)CC2)cc(-c2ccccc2)n1` the logD [1] was 5.3.
For `CC(C)(C)OC(=O)NC[C@H]1CC[C@H](CNC(=O)c2cc(-c3cn[nH]c3)nc3ccccc23)CC1`, the logD [1] was 3.5, the IC50 (Acetyl-CoA carboxylase 2) was 570 nM and the IC50 (Acetyl-CoA carboxylase 1 [2]) was 2300 nM.
In the case of `CC(C)(C)OC(=O)NC[C@H]1CC[C@H](CNC(=O)c2cc(N3CCNCC3)nc3ccccc23)CC1`, the logD [1] is reported as 2.9 and the IC50 (Acetyl-CoA carboxylase 1 [2]) is reported as 13000 nM.
In the case of `CC(C)(C)OC(=O)NC[C@H]1CC[C@H](CNC(=O)c2cc(Cl)nc3ccccc23)CC1`, the logD [1] is reported as 4.9.
In the case of `CC(C)(C)OC(=O)NC[C@H]1CC[C@H](CNC(=O)c2ccnc(-c3ccccc3)c2)CC1`, the logD [1] is reported as 4.7.
Work on `Cc1noc(C)c1-c1cc(C(=O)NC[C@H]2CC[C@H](CNC(=O)OC(C)(C)C)CC2)c2ccccc2n1` yielded a logD [1] of 5.
For `CC(C)(C)OC(=O)NC[C@H]1CC[C@H](CNC(=O)c2cc(-c3ccc(C(=O)O)cc3)nc3ccccc23)CC1`, the logD [1] was 2.5, the IC50 (Acetyl-CoA carboxylase 2) was 750 nM and the IC50 (Acetyl-CoA carboxylase 1 [2]) was 2900 nM.
Compound `CC(C)(C)OC(=O)NC[C@H]1CC[C@H](CNC(=O)c2cc(N3CCC(CCN)CC3)nc3ccccc23)CC1` has a logD [1] of 3.2, a Papp A→B [17] of 0.5 ×10⁻⁶ cm/s and an IC50 (Acetyl-CoA carboxylase 2) of 89 nM. For the same compound, the IC50 (Acetyl-CoA carboxylase 1 [2]) was 780 nM.
